Data on 2 molecules can be found in publication PMC2926617 (Nucleic Acids Research, 2010).

Data set [1] deals with T1, CarS (Myxococcus xanthus, UniProt Q06911).
T1 sequence (Q06911 1-111): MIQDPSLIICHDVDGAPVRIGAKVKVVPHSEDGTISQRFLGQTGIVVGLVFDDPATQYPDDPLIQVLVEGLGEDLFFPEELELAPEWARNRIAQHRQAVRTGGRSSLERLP
Description: Yeast two-hybrid interaction with CarS. As to conditions: not shown. The class given is cell-based. Summed up: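 Yeast EGY48 carrying lacZ reporter pSH18-34 was cotransformed (lithium acetate) with LexA–CarA and B42–CarS or variant fusions. Equal-density cultures were spotted on galactose or glucose (basal fusion expression) plates with leucine, grown 1 day at 30°C, then overlaid with X-Gal agarose for 2–3 h (Gal) or ≥7 h (Glu). Interaction was scored by blue colour; single-hybrid cells served as controls.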

For data set [2], the target named is T1, CarS. As to the kind of experiment: ITC titration with CarS. The data set is classed as binding. As to conditions: ITC. In general terms: ITC needs no label: the signal is the heat of the interaction.
Another data set concerns CarS(F77A). Description: ITC titration with CarS. The class given is binding, Myxococcus xanthus. As to conditions: pH 7.5. Summed up: (§1)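 ITC in 100 mM NaCl, 50 mM phosphate pH 7.5, 2 mM β-mercaptoethanol, 0.05% sodium azide; samples were dialysed or dissolved in this buffer and degassed. Cell held 20 µM CarANt or peptide, titrated with 30 injections of 0.22 mM CarS variant, stirring 300 rpm. Heat of dilution was subtracted using buffer controls. Data were fit to a single-site model; at least two independent titrations.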

For another data set, the system named is CarS(D52A/D53A). Description: ITC titration with CarS. The class given is binding, Myxococcus xanthus. As to conditions: pH 7.5. Summed up:
as §1

A short description of data set [3]: Analytical gel filtration of pure proteins. The class given is physicochemical. As to conditions: Superdex200, 50 mM phosphate pH 7.5, 2 mM β-mercaptoethanol. An outline of the steps:
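Superdex200 analytical size-exclusion HPLC in 50 mM phosphate pH 7.5, 2 mM β-mercaptoethanol and the required NaCl. Samples were 10–50 µM pure protein, or CarNt or CarHNt mixed with CarS or variant at equivalent concentrations. Flow was 0.4 ml/min with detection at 280, 235 and 220 nm. Peak fractions were identified by SDS–PAGE. Mr was taken from elution volume via log Mr = 7.64 – 0.209 Ve.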

Data set [4] has as its target T2, CarS1 (Myxococcus xanthus, UniProt Q06911).
T2 sequence (Q06911 1-86): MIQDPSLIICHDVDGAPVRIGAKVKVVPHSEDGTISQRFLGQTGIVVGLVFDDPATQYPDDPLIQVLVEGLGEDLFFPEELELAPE
As to the kind of experiment: Far-UV CD spectroscopy with CarS1. As to conditions: 1:1 molar ratio with CarS1, 25°C, 100 mM KF, 7.5 mM phosphate pH 7.5. An outline of the steps: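 Far-UV CD at 25°C, 10–20 µM samples in 100 mM KF, 7.5 mM phosphate pH 7.5, three scans averaged, 0.2-nm steps. Peptide (18 µM) or CarANt (11 µM) was measured alone and mixed 1:1 with CarS1. The read-out was molar ellipticity difference between the mixture and CarS1 alone.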

For data set [5], the target named is T1, CarS. Description: Far-UV CD spectroscopy with CarS. As to conditions: 25°C, 100 mM KF, 7.5 mM phosphate pH 7.5. An outline of the steps:
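Far-UV CD was recorded at 25°C in 0.2-nm steps (adaptive sampling) with 2-nm slit width, averaging three scans. Samples were 10–20 µM protein, peptide or 1:1 mixture in 100 mM KF, 7.5 mM phosphate pH 7.5. The instrument was calibrated with (+)-10-camphorsulfonic acid.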

In data set [6] the target is T2, CarS1. As to the kind of experiment: NMR chemical shift mapping on labeled H6CarS1. The data set is classed as binding. As to conditions: ^15N, ^13C-H6CarS1 0.10–0.25 mM titrated with unlabeled CarANt, P01 or P02, 25°C or 45°C.

Entries after “also recorded” stand apart in the source; their conditions may differ.

B1: R27A variant of whole CarH (protein)
chain: MAERTYRINIAAELAGVRVELIRAWEARYGVLTPRRTPAGYRAYTDRDVAVLKQLKRLTDEGVAISEAAKLLPQLMEGLEAEVAGRGASQDARPHAETWRESMLAATQAYDQPRVSDVLDEVLAALPPLKAFDEVLAPLLCDVGERWESGTLTVAQEHLVSQMVRARLVSLLHAAPLGRHRHGVLACFPEEEHEMGLLGAALRLRHLGVRVTLLGQRVPAEDLGRAVLALRPDFVGLSTVASRSAEDFEDTLTRLRQALPRGLPVWVGGAAARSHQAVCERLAVHVFQGEEDWDRLAGT
Consider B1, for which, in the data set with CarS [1], the “Two-hybrid interaction with CarS” value was “lack of interaction with CarS”.

B2: CarANt: the highly basic and autonomously folded N-terminal DNA-binding domain of CarA (protein)
chain: MTLRIRTIARMTGIREATLRAWERRYGFPRPLRSEGNNYRVYSREEVEAVRRVARLIQEEGLSVSEAIAQVKTEPPRE
modifications: left off: H6, end not stated, cleaved
As for B2, the “KD relative to P01 and P02” value in the data set with CarS [2] is “over an order of magnitude lower”. In addition, the “N (binding stoichiometry)” value with CarS [2] (CarS, 25 °C, pH 7.5, 100 mM NaCl, 50 mM phosphate, 2 mM β-mercaptoethanol, 0.05% sodium azide, 20 µM CarANt or peptide titrated with 0.22 mM CarS, average of at least two independent titrations) is 0.94 ± 0.01. Also, in the data set with CarS [2] (CarS, 25 °C, pH 7.5, 100 mM NaCl, 50 mM phosphate, average of at least two independent titrations), the ΔH was −9.24 ± 0.02 kcalmol^−1. Further, in the data set with CarS [2] (CarS, 25 °C, pH 7.5, 100 mM NaCl, 50 mM phosphate, single-site binding model, average of at least two independent titrations), the Kd (in general, a measure of binding affinity in units of concentration) is approximately 10 nM. The “ITC heat change / binding” value with CarS(F77A) was “could not be detected; also recorded: ^aHeat changes were negligible or undetected for the following titrations: (i) CarANt or P01 with CarS(F77A) or CarS(D52A/D53A); (ii) P03 with CarS or CarS1; (iii) TtP01 with CarS (for details on peptides P01, P02, P03, CHP01 and TtP01, see Figures 3A and 4A, and text)”; in the data set with CarS(D52A/D53A), “could not be detected; also recorded: ^aHeat changes were negligible or undetected for the following titrations: (i) CarANt or P01 with CarS(F77A) or CarS(D52A/D53A); (ii) P03 with CarS or CarS1; (iii) TtP01 with CarS (for details on peptides P01, P02, P03, CHP01 and TtP01, see Figures 3A and 4A, and text)”. The “Apparent Mr of pure protein” value in data set [3] was determined as 9.6 kDa. For the same molecule, in the data set with CarS1 [4], the “Far-UV CD change / helix content in presence of CarS1” value is reported as “no significant change”. The “Far-UV CD change in presence of CarS” value in the data set with CarS [5] was “in a manner similar to CarS1”. The “Chemical shift perturbations of labeled H6CarS1” value with CarS1 [6] is “significant perturbations for the methyl cross-peaks of V26, L63, L75, L81 (Figure 1C) and I64”.
